What all share (assay type): functional, cell-based
In one assay the test system is A549. Put plainly: Cytotoxicity against human A549 cells by MTT assay. A digest of the protocol: (§1)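 Cells kept in RPMI 1640 with 10% FBS, penicillin 100 units/mL and streptomycin 100 μg/mL, at 37 °C in humidified 5% CO2. Seeded at 1200 cells/well; compounds added after 24 h and incubated 96 h. Tested at 10^-5 to 10^-9 M (five concentrations) from DMSO stocks, with 0.1% DMSO final, in triplicate wells. Viability by MTT formazan absorbance at 570 nm.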
Background: Tetrazolium assays rely on reduction of a dye to a coloured formazan, in cell work by metabolically active cells.

Another assay has as its system A2780. Briefly: Cytotoxicity against human A2780 cells by MTT assay. A digest of the protocol:
as §1

The next assay deals with Bel-7402. Briefly: Cytotoxicity against human Bel7402 cells by MTT assay. A digest of the protocol: as §1
For another assay, the system named is HCT-8. Put plainly: Cytotoxicity against human HCT8 cells by MTT assay. A digest of the protocol:
as §1

The next assay concerns BGC-823. Put plainly: Cytotoxicity against human BGC823 cells by MTT assay. A digest of the protocol: as §1

The values that follow come from ChEMBL document CHEMBL1141352, “Microbial transformation of cephalomannine by Luteibacter sp” (J Nat Prod, 2007).

As usually defined, the IC50 is the concentration that inhibits the measured activity by half. On to `CC(=O)O[C@@]12CO[C@@H]1C[C@@H](O)[C@@]1(C)C(=O)C(=O)C3=C(C)[C@@H](O)C[C@@](O)([C@@H](OC(=O)c4ccccc4)[C@H]21)C3(C)C`, for which the IC50 was more than 10000 nM with A549; 4890 nM in the assay on A2780; more than 10000 nM in the assay with Bel-7402; more than 10000 nM with HCT-8; 1380 nM in the assay with BGC-823.
For `CC(=O)O[C@H]1C(=O)[C@]2(C)[C@@H](O[C@H]3OC[C@@H](O)[C@H](O)[C@H]3O)C[C@H]3OC[C@@]3(OC(C)=O)[C@H]2[C@H](OC(=O)c2ccccc2)[C@]2(O)C[C@H](O)C(C)=C1C2(C)C`, the IC50 in the assay with A549, in the assay with A2780, in the assay on Bel-7402, in the assay with HCT-8 and with BGC-823 was more than 10000 nM throughout.
As to `C/C=C(\C)C(=O)N[C@@H](c1ccccc1)[C@@H](O)C(=O)O[C@H]1C[C@@]2(O)[C@@H](OC(=O)c3ccccc3)[C@@H]3[C@]4(OC(C)=O)CO[C@@H]4C[C@H](O)[C@@]3(C)C(=O)[C@H](O)C(=C1C)C2(C)C`, the IC50 with A549 is more than 10000 nM; with A2780 it was 90 nM; in the assay with Bel-7402, 2690 nM; in the assay on HCT-8, 3290 nM; in the assay with BGC-823 it was 100 nM.
In the case of `C/C=C(/C)C(=O)N[C@@H](c1ccccc1)[C@@H](O)C(=O)O[C@H]1C[C@@]2(O)[C@@H](OC(=O)c3ccccc3)[C@@H]3[C@]4(OC(C)=O)CO[C@@H]4C[C@@H](O)[C@@]3(C)C(=O)[C@H](O)C(=C1C)C2(C)C`, the half-inhibitory concentration (IC50) in the assay on A549 was found to be 3240 nM; with A2780, 350 nM; in the assay on Bel-7402, 3530 nM; in the assay with HCT-8 it was 2230 nM; in the assay on BGC-823, 790 nM.
Taken in the same sequence, the figures for `C/C=C(/C)C(=O)N[C@@H](c1ccccc1)[C@@H](O)C(=O)O[C@H]1C[C@@]2(O)[C@@H](OC(=O)c3ccccc3)[C@@H]3[C@]4(OC(C)=O)CO[C@@H]4C[C@@H](O)[C@@]3(C)C(=O)[C@H](OC(C)=O)C(=C1C)C2(C)C` were 90 nM, 70 nM, 690 nM, 230 nM and 90 nM.
As for `CCC(C)C(=O)N[C@@H](c1ccccc1)[C@@H](O)C(=O)O[C@H]1C[C@@]2(O)[C@@H](OC(=O)c3ccccc3)[C@@H]3[C@]4(OC(C)=O)CO[C@@H]4C[C@@H](O)[C@@]3(C)C(=O)[C@H](OC(C)=O)C(=C1C)C2(C)C` (stereo not given in full), the IC50 in the assay with A549 amounted to 2240 nM; in the assay on A2780, 650 nM; in the assay with Bel-7402, 3300 nM; with HCT-8, 1570 nM; in the assay on BGC-823 it was 530 nM.
With `C/C=C(\C)C(=O)N[C@@H](c1ccccc1)[C@@H](O)C(=O)O[C@H]1C[C@@]2(O)[C@@H](OC(=O)c3ccccc3)[C@@H]3[C@]4(OC(C)=O)CO[C@@H]4C[C@H](O)[C@@]3(C)C(=O)[C@H](OC(C)=O)C(=C1C)C2(C)C` [CEPHALOMANNINE], the IC50 stood at 100 nM in the assay on A549; 100 nM in the assay with A2780; 920 nM in the assay on Bel-7402; 310 nM in the assay on HCT-8; 100 nM in the assay with BGC-823.
Regarding `CC(=O)O[C@H]1C(=O)[C@@]2(C)[C@H]([C@H](OC(=O)c3ccccc3)[C@]3(O)C[C@H](OC(=O)[C@H](O)[C@@H](NC(=O)c4ccccc4)c4ccccc4)C(C)=C1C3(C)C)[C@]1(OC(C)=O)CO[C@@H]1C[C@@H]2O` [PACLITAXEL], the IC50 was determined as 19 nM in the assay with A549; 6.3 nM in the assay with A2780; 100 nM in the assay on Bel-7402; 37 nM in the assay with HCT-8; 7 nM in the assay with BGC-823.
